This is an account of results in ChEMBL document CHEMBL1156546, “Synthesis and positive inotropic activity of N-(4,5-dihydro-[1,2,4]triazolo[4,3-a]quinolin-7-yl)-2-(piperazin-1-yl)acetamide derivatives” (2008).

Activity calls are given as the source filed them. The rule behind the calls is not given here.

The species entered for assay [1] is Oryctolagus cuniculus. In words: Inotropic effect on isolated rabbit heart assessed as increase in left atrium stroke volume. In kind it is functional. More on the design: concentration or dose not given beside the values. In a few lines:
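Isolated perfused rabbit left atrium, HEPES buffer pH 7.4 (mM: 118 NaCl, 4.7 KCl, 2.5 CaCl2, 1.2 MgCl2, 25 NaHCO3, 10 glucose, 10 HEPES; 0.1% BSA) pumped at 1.25 mL/min. 60 min stabilization, pacing 1.5 Hz. Single dose 3×10^-5 M (DMSO stock diluted in buffer) after control cycle; 12-min cycles, stroke volume read every 2 min. Reported as % stroke volume increase, means ± SE, ANOVA.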

For assay [2], the species on record is Oryctolagus cuniculus. In words: Chronotropic effect on isolated rabbit heart assessed as change in heart beats. In kind it is functional. In a few lines: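 Heart rate measured in isolated rabbit hearts from the electrocardiogram in a volume conduction model. Samples at 3×10^-5 M, dissolved in DMSO and diluted in HEPES buffer. Rate recorded before (control) and after sample. Means ± SE, repeated measures compared by ANOVA, P < 0.05.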

In the case of `CC(=O)N1CCN(CC(=O)Nc2ccc3c(c2)CCc2nnc(C)n2-3)CC1`, the result in the assay filed under Oryctolagus cuniculus [1] (Cardiac atrium) was inactive.
`Cc1cccc(C(=O)N2CCN(CC(=O)Nc3ccc4c(c3)CCc3nnc(Cc5ccccc5)n3-4)CC2)c1`: the Activity in the assay filed under Oryctolagus cuniculus [1] turned out to be 0.5%.
`Cc1[nH]c(=O)c(C#N)cc1-c1ccncc1` [MILRINONE]: the Activity in the assay filed under Oryctolagus cuniculus [1] was determined as 4.7%.
As to `O=C(CN1CCN(Cc2ccccc2)CC1)Nc1ccc2c(c1)CCc1nnc(Cc3ccccc3)n1-2`, the Activity is on record as 109.3 bpm in the assay filed under Oryctolagus cuniculus [2] and 13.2% in the assay filed under Oryctolagus cuniculus [1].
`Cc1nnc2n1-c1ccc(NC(=O)CN3CCN(C(=O)c4cccc([N+](=O)[O-])c4)CC3)cc1CC2`: in the assay filed under Oryctolagus cuniculus [1] (Cardiac atrium), the result was inactive.
Turning to `Cc1cccc(C(=O)N2CCN(CC(=O)Nc3ccc4c(c3)CCc3nnc(C)n3-4)CC2)c1`, in the assay filed under Oryctolagus cuniculus [1], the Activity was 8.8%.
Regarding `O=C(CN1CCN(Cc2ccc3c(c2)OCO3)CC1)Nc1ccc2c(c1)CCc1nnc(Cc3ccccc3)n1-2`, the Activity turned out to be 89.2 bpm in the assay filed under Oryctolagus cuniculus [2] and 5.2% in the assay filed under Oryctolagus cuniculus [1].
For the molecule `Cc1ccc(C(=O)N2CCN(CC(=O)Nc3ccc4c(c3)CCc3nnc(C)n3-4)CC2)cc1`, the Activity in the assay listed under Oryctolagus cuniculus [1] is 1.3%.
With `Cc1ccc(C(=O)N2CCN(CC(=O)Nc3ccc4c(c3)CCc3nnc(Cc5ccccc5)n3-4)CC2)cc1`, the Activity in the assay listed under Oryctolagus cuniculus [1] came to 0.7%.
For the molecule `COc1ccc(C(=O)N2CCN(CC(=O)Nc3ccc4c(c3)CCc3nnc(C)n3-4)CC2)cc1OC`, the values for the Activity in the assay filed under Oryctolagus cuniculus [2] and in the assay filed under Oryctolagus cuniculus [1] were 129.2 bpm and 5.3%, respectively.
In the case of `Cc1nnc2n1-c1ccc(NC(=O)CN3CCN(C(=O)c4ccccc4)CC3)cc1CC2`, the outcome in the assay filed under Oryctolagus cuniculus [1] (Cardiac atrium) was inactive.
Consider `O=C(CN1CCN(C(=O)c2ccccc2)CC1)Nc1ccc2c(c1)CCc1nnc(Cc3ccccc3)n1-2`, for which the result in the assay listed under Oryctolagus cuniculus [1] (Cardiac atrium) was inactive.
With `COc1ccc(CN2CCN(CC(=O)Nc3ccc4c(c3)CCc3nnc(C)n3-4)CC2)cc1`, the results for the Activity in the assay filed under Oryctolagus cuniculus [2] and in the assay filed under Oryctolagus cuniculus [1] were 105.6 bpm and 10.1%, respectively.
For `Cc1nnc2n1-c1ccc(NC(=O)CN3CCN(Cc4ccc5c(c4)OCO5)CC3)cc1CC2`, the Activity came to 136.9 bpm in the assay filed under Oryctolagus cuniculus [2] and 5.1% in the assay filed under Oryctolagus cuniculus [1].
`COc1cc(CN2CCN(CC(=O)Nc3ccc4c(c3)CCc3nnc(C)n3-4)CC2)ccc1OCc1ccccc1`: the Activity in the assay listed under Oryctolagus cuniculus [2] amounted to 111.5 bpm; in the assay listed under Oryctolagus cuniculus [1], 9%.
As for `Cc1nnc2n1-c1ccc(NC(=O)CN3CCN(Cc4ccccc4)CC3)cc1CC2`, the outcome in the assay filed under Oryctolagus cuniculus [1] (Cardiac atrium) was inactive.
Turning to `O=C(CN1CCN(C(=O)c2cccc(Cl)c2)CC1)Nc1ccc2c(c1)CCc1nnc(Cc3ccccc3)n1-2`, the Activity in the assay filed under Oryctolagus cuniculus [1] is reported as 2.4%.
Turning to `Cc1nnc2n1-c1ccc(NC(=O)CN3CCN(C(=O)c4cccc(Cl)c4)CC3)cc1CC2`, the outcome in the assay listed under Oryctolagus cuniculus [1] (Cardiac atrium) was inactive.
For the molecule `Cc1nnc2n1-c1ccc(NC(=O)CN3CCN(Cc4ccccc4Br)CC3)cc1CC2`, the outcome in the assay listed under Oryctolagus cuniculus [1] (Cardiac atrium) was inactive.
The same measure, in the same setting: with `Cc1nnc2n1-c1ccc(NC(=O)CN3CCN(C(=O)c4ccc([N+](=O)[O-])cc4)CC3)cc1CC2` the entry was “inactive”.
